Measured values published in ChEMBL document CHEMBL4351005, “Human constitutive androstane receptor agonist DL5016: A novel sensitizer for cyclophosphamide-based chemotherapies” (Eur J Med Chem, 2019).
Converted amounts (≈) assume the structure as drawn.

Columns and labels:
[1] = target: T1, Nuclear receptor subfamily 1 group I member 3 (Homo sapiens, UniProt Q14994); experiment: Agonist activity at human constitutive androstane receptor expressed in HepG2 cells co-expressing CYP2B6 at 1 uM incubated for 23 hrs by One-Glo luciferase reporter gene assay; assay type: cell-based; settings: hepg2, 23 h
T1 sequence (Q14994 whole entry): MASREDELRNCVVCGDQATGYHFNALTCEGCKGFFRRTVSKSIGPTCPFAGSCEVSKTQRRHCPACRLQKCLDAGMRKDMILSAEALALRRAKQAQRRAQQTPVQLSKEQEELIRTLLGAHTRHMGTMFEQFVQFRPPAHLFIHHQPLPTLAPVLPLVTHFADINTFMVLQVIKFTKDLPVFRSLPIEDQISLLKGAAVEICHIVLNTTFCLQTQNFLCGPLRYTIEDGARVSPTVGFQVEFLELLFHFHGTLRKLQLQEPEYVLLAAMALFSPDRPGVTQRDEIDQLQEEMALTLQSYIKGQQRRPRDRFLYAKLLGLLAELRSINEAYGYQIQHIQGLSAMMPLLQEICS

[2] = target: T2, Nuclear receptor subfamily 1 group I member 2 (Homo sapiens, UniProt O75469); experiment: Agonist activity at human PXR expressed in HepG2 cells co-expressing CYP2B6 at 1 uM incubated for 23 hrs by One-Glo luciferase reporter gene assay; assay type: cell-based; settings: hepg2, 23 h
T2 sequence (O75469 whole entry): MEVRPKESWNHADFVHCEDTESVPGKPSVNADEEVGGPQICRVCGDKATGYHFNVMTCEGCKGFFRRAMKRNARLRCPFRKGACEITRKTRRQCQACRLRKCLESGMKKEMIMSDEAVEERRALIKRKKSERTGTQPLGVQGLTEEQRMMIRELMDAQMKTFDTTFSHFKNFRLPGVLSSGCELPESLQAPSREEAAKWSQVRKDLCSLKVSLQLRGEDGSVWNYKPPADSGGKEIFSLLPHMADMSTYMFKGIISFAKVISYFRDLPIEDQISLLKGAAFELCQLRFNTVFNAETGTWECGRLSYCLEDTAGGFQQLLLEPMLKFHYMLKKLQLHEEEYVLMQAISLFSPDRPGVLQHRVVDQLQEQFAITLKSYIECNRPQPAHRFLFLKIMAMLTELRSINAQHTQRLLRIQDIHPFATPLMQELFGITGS

[3] = target: T1, Nuclear receptor subfamily 1 group I member 3; experiment: Agonist activity at human constitutive androstane receptor expressed in HepG2 cells co-expressing CYP2B6 incubated for 23 hrs by One-Glo luciferase reporter gene assay; assay type: cell-based
How it was run: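 HepG2-CYP2B6-hCAR stable reporter cells, 2,500/well, attached 5 h at 37 °C/5% CO₂. Compounds in DMSO, 16 final concentrations from 6.41 pM to 92 μM (1:3 steps), with PK11195 at 0.75 μM final; final DMSO 0.46%. After 23 h, viability read by CellTiter-Fluor (ex 405/em 540 nm), then ONE-Glo luminescence (30 min, RT) in RLU.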

[4] = target: T1, Nuclear receptor subfamily 1 group I member 3; experiment: Ratio of Emax to EC50 for human constitutive androstane receptor expressed in HepG2 cells co-expressing CYP2B6
[5] = Lipophilicity, logP of compound; assay type: physicochemical; settings: octanol/water
[6] = target: T1, Nuclear receptor subfamily 1 group I member 3; experiment: Induction of constitutive androstane receptor in human primary hepatocytes assessed as upregulation of CYP3A4 protein expression measured after 72 hrs by Western blot analysis; assay type: cell-based
How it was run: (§1)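 Hepatocytes from donors #131 and #133, dosed 36 h after seeding at 0.1, 0.5 and 1 μM (0.1% DMSO vehicle) for 72 h. Homogenate proteins run on 4–12% SDS-PAGE and immunoblotted: anti-CYP2B6 1:200, anti-CYP3A4 1:5000, β-actin 1:50,000 loading control. HRP secondaries, ECL detection.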

[7] = target: T1, Nuclear receptor subfamily 1 group I member 3; experiment: Induction of constitutive androstane receptor in human primary hepatocytes assessed as upregulation of CYP3A4 mRNA expression measured after 24 hrs by RT-PCR analysis; assay type: cell-based
How it was run: (§2)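 Primary human hepatocytes (donors HL-#131 and #133), viability >90%, 0.75×10⁶ cells/well, Matrigel overlay 0.25 mg/mL. Dosed 36 h post-seeding at 0.1, 0.5 and 1 μM (vehicle 0.1% DMSO; rifampin 10 μM reference) for 24 h. RT-PCR fold over control = 2^ΔΔCt versus GAPDH; mean ± SD, three independent experiments.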

[8] = target: T1, Nuclear receptor subfamily 1 group I member 3; experiment: Induction of constitutive - androstane receptor in human primary hepatocytes assessed as upregulation of CYP2B6 mRNA expression measured after 24 hrs by RT-PCR analysis; assay type: cell-based; how it was run: as §2
[9] = target: T1, Nuclear receptor subfamily 1 group I member 3; experiment: Induction of constitutive - androstane receptor in human primary hepatocytes assessed as upregulation of CYP2B6 protein expression measured after 72 hrs by Western blot analysis; assay type: cell-based; how it was run: as §1
[10] = target: T1, Nuclear receptor subfamily 1 group I member 3; experiment: Induction of adenoviral enhanced yellow fluorescent protein tagged constitutive androstane receptor translocation from cytoplasm to nucleus in human primary hepatocytes at 1 uM measured after 8 hrs by DAPI staining based fluorescent microscopic analysis; assay type: cell-based
How it was run: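 Hepatocytes (60,000/well, collagen plates) infected overnight with Ad/EYFP-hCAR (3 μL/mL), then treated 8 h at 1 μM; controls 0.1% DMSO, phenobarbital 1 mM. Cells PFA-fixed and DAPI-stained; five images per well. Translocation % = cells with ≥50% nuclear overlap with EYFP-hCAR ÷ EYFP-positive cells; mean ± SD of five images.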

[11] = test system: SUD4; experiment: Potentiation of cyclophospamide/doxorubicin/vincristine/prednisone induced cytotoxicity against human SUDHL4 cells co-cultured with human primary hepatocytes assessed as reduction in cell viability after 24 hrs; assay type: functional, cell-based
How it was run: (§3)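 Hepatocytes pretreated 24 h with 1 μM test agent or 0.1% DMSO. 0.5×10⁶ SU-DHL-4 cells then added in membrane inserts (Williams' E). Co-cultures exposed with or without CHOP (5, 100, 500 μM; time course at 100 μM), plus or minus 1 μM agent. Viability by trypan blue exclusion at 24 h or set times, as % of vehicle; three independent measurements.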

[12] = Aqueous solubility of compound measured after 6 hrs by reverse phase HPLC analysis; assay type: physicochemical; settings: water
How it was run: (§4)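 6 mg solid in 1 mL water or PBS (pH 7.4), shaken 6 h at 25 °C, centrifuged, and the supernatant filtered. Filtrate quantified by C18 reverse-phase HPLC: water-acetonitrile-triethylamine 30:70:0.01, 1 mL/min, UV 312 nm. Standard curve from solutions of known concentration.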

[13] = test system: SUD4; experiment: Potentiation of cyclophospamide/doxorubicin/vincristine/prednisone induced cytotoxicity against human SUDHL4 cells co-cultured with human primary hepatocytes assessed as reduction in cell viability at 1 uM; assay type: functional, cell-based; settings: TDE = time-dependent effect; how it was run: as §3
[14] = Aqueous solubility of the compound in phosphate buffer at pH 7.4 measured after 6 hrs by reverse phase HPLC analysis; assay type: physicochemical; settings: pH 7.4, 6 h; how it was run: as §4
[15] = Stability of compound; assay type: physicochemical
[16] = test system: SUD4; experiment: Antiproliferative activity against human SUDHL4 cells co-cultured with human primary hepatocytes assessed as reduction in cell viability at 1 uM after 24 hrs; assay type: cell-based; settings: sud4, 24 h; how it was run: as §3
[17] = target: T1, Nuclear receptor subfamily 1 group I member 3; experiment: Induction of constitutive - androstane receptor in human primary hepatocytes assessed as upregulation of CYP2B6 mRNA expression at 0.5 to 5 uM after 24 hrs by RT-PCR analysis; assay type: cell-based
[18] = target: T1, Nuclear receptor subfamily 1 group I member 3; experiment: Induction of constitutive - androstane receptor in human primary hepatocytes assessed as upregulation of CYP3A4 mRNA expression at 0.5 to 5 uM after 24 hrs by RT-PCR analysis; assay type: cell-based

Clc1ccc(-c2nc3sccn3c2CNC2Cc3ccccc3C2)cc1
Activity [1]: Active | Activity [2]: Active | EC50 [3]: 0.46 µM | Ratio [4]: 7.4 µM⁻¹

Clc1ccc(CCNCc2c(-c3ccc(Br)cc3)nc3sccn23)cc1Cl
EC50 [3]: 0.56 µM | Ratio [4]: 4.6 µM⁻¹

CC(C)(C)c1ccc(-c2nc3sccn3c2CNCCc2ccc(Cl)c(Cl)c2)cc1
EC50 [3]: 10 µM | Ratio [4]: 0.74 µM⁻¹

O=C(NCCc1ccc(Cl)c(Cl)c1)c1c(-c2ccc(Cl)cc2)nc2sccn12
EC50 [3]: 1.1 µM | Ratio [4]: 2.4 µM⁻¹

FC(F)(F)c1ccc(-c2nc3sccn3c2CNCCc2ccc(Cl)c(Cl)c2)cc1
EC50 [3]: 2.1 µM | Ratio [4]: 1.7 µM⁻¹

Clc1ccc(-c2nc3sccn3c2CNCCc2c[nH]c3ccccc23)cc1
EC50 [3]: 2.7 µM | Ratio [4]: 1.4 µM⁻¹

c1ccc(CCNCc2c(-c3ccc4ccccc4c3)nc3sccn23)cc1
Activity [1]: Active | EC50 [3]: 1.9 µM | Ratio [4]: 1.9 µM⁻¹

Clc1ccc(CCNCc2c(-c3ccccc3)nc3sccn23)cc1Cl
Activity [1]: Active | EC50 [3]: 0.24 µM | Ratio [4]: 12 µM⁻¹

Clc1ccc(CCNCc2c(-c3ccc(Cl)cc3)nc3sccn23)cc1
Activity [1]: Active | Activity [2]: Active | EC50 [3]: 0.65 µM | Ratio [4]: 4.3 µM⁻¹

CCc1nc2sccn2c1CNCCc1ccc(Cl)c(Cl)c1
EC50 [3]: 8.7 µM | Ratio [4]: 0.37

Clc1ccc(-c2nc3sccn3c2CNc2ccc3ccccc3c2)cc1
EC50 [3]: 63 µM | Ratio [4]: 0.22 µM⁻¹

Clc1ccc(-c2nc3sccn3c2CNCCc2ccccc2)cc1
Activity [1]: Active | Activity [2]: Active | EC50 [3]: 0.74 µM | Ratio [4]: 3.9 µM⁻¹

Clc1ccc(-c2nc3occn3c2CNCCc2ccc(Cl)c(Cl)c2)cc1
EC50 [3]: 1.3 µM | Ratio [4]: 2.3 µM⁻¹

Fc1ccc(CCNCc2c(-c3ccc(Cl)cc3)nc3sccn23)cc1
EC50 [3]: 2.1 µM | Ratio [4]: 1.4 µM⁻¹

c1ccc2c(c1)CC(NCc1c(-c3ccc4ccccc4c3)nc3sccn13)C2
Activity [1]: Active | Activity [2]: Active | EC50 [3]: 1.6 µM | Ratio [4]: 2.4 µM⁻¹

Clc1ccc(-c2nc3sccn3c2/C=N/OCc2ccc(Cl)c(Cl)c2)cc1
logP [5]: 7.26 | Activity [6]: Active | Activity [7]: Active | Activity [1]: Active | Activity [8]: Dose-dependent effect | Activity [2]: Active | Activity [9]: Dose-dependent effect | Activity [10]: Active

Cc1cn2c(CNCCc3ccc(Cl)c(Cl)c3)c(-c3ccc(Cl)cc3)nc2s1
EC50 [3]: 2.2 µM | Ratio [4]: 1.4 µM⁻¹

Oc1ccc(CCNCc2c(-c3ccc(Cl)cc3)nc3sccn23)cc1
EC50 [3]: 10 µM | Ratio [4]: 0.36 µM⁻¹

Clc1ccc(-c2nc3sccn3c2COCCc2ccc(Cl)c(Cl)c2)cc1
Activity [1]: Active | Activity [2]: Active | EC50 [3]: 0.19 µM | Ratio [4]: 13 µM⁻¹

Clc1cccc(-c2nc3sccn3c2CNCCc2ccc(Cl)c(Cl)c2)c1
EC50 [3]: 0.93 µM | Ratio [4]: 3.4 µM⁻¹

Clc1ccc(-c2nc3sccn3c2CNCCc2ccc(Br)cc2)cc1
EC50 [3]: 3.2 µM | Ratio [4]: 1.1 µM⁻¹

COc1ccc(-c2nc3sccn3c2CNCCc2ccc(Cl)c(Cl)c2)cc1
EC50 [3]: 0.67 µM | Ratio [4]: 4.3 µM⁻¹

N#Cc1ccc(-c2nc3sccn3c2CNCCc2ccc(Cl)c(Cl)c2)cc1
EC50 [3]: 1.5 µM | Ratio [4]: 1.9 µM⁻¹

c1ccc2c(c1)CC(NCc1c(-c3ccc4ccccc4c3)nc3occn13)C2
logP [5]: 4.62 | Activity [6]: Dose-dependent effect | Activity [7]: Active | Activity [8]: Dose-dependent effect | Activity [11]: Dose-dependent effect | solubility [12]: 18 µg/mL (≈ 47.4 µM) | Activity [13]: Tde | EC50 [3]: 0.66 µM | solubility [14]: 17 µg/mL (≈ 44.8 µM) | Stability [15]: Stable | Ratio [4]: 7.4 µM⁻¹ | Activity [16]: Non-Toxic | Activity [9]: Dose-dependent effect | Activity [10]: Active

Clc1ccc(CCNCc2c(-c3ccc4ccccc4c3)nc3sccn23)cc1Cl
Activity [1]: Active | Activity [2]: Active | EC50 [3]: 1.5 µM | Ratio [4]: 2.4 µM⁻¹

Fc1ccc(-c2nc3sccn3c2CNCCc2ccc(Cl)c(Cl)c2)cc1
Activity [1]: Active | EC50 [3]: 0.15 µM | Ratio [4]: 18 µM⁻¹

Clc1ccc(-c2nc3sccn3c2/C=N/CCc2ccc(Cl)c(Cl)c2)cc1
Activity [17]: Not Active | Activity [18]: Not Active | EC50 [3]: 54 µM | Ratio [4]: 0.13 µM⁻¹

Clc1ccc(-c2nc3sccn3c2CNCc2ccccc2)cc1
EC50 [3]: 9.2 µM | Ratio [4]: 0.42 µM⁻¹

Clc1ccc(-c2nc3sccn3c2CNCCc2cccc(Cl)c2)cc1
EC50 [3]: 2.8 µM | Ratio [4]: 1.1 µM⁻¹

CN(CCc1ccc(Cl)c(Cl)c1)Cc1c(-c2ccc(Cl)cc2)nc2sccn12
EC50 [3]: 1.1 µM | Ratio [4]: 2.1 µM⁻¹

Clc1ccc(-c2nc3sccn3c2CNCCc2ccc(Cl)c(Cl)c2)cc1
Activity [1]: Active | Activity [2]: Active | EC50 [3]: 0.4 µM | Ratio [4]: 7 µM⁻¹

Cc1ccc(-c2nc3sccn3c2CNCCc2ccc(Cl)c(Cl)c2)cc1
EC50 [3]: 0.44 µM | Ratio [4]: 6.1 µM⁻¹

Clc1ccc(-c2nc3ncccn3c2CNCCc2ccc(Cl)c(Cl)c2)cc1
EC50 [3]: 0.92 µM | Ratio [4]: 3 µM⁻¹
